Measured values taken from ChEMBL document CHEMBL5303300, “EUbOPEN Chemogenomics Library - Multiplex” (2023).
“And” between values parts separate entries of the source, which are not always exact repeats. Equal values may be shown once.

Tested on: HEK-293T
Experiment: Multiplex assay against HEK293T
Assay type: toxicity, cell-based
Conditions: human, number of replicates 2
How it was run: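 Compound was added to live cells that had been stained at seeding with Hoechst33342, BioTracker Green Microtubule Cytoskeleton Dye, MitoTracker Red and Annexin V Alexa Fluor 680, and imaging followed on a CQ1 microscope at 37°C and 5% CO2. CellPathfinder machine-learning gating divided cells into Hoechst high-intensity objects or normal cells, normal cells into healthy, pyknosed or fragmented nuclei, and pyknosed cells into mitotic or apoptotic. Tubulin, mitochondrial-mass and membrane-permeability phenotypes are per cents of healthy-nucleus cells.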

[1] = 12 h, 1 µM, compound concentration 1 uM
[2] = 12 h, 10 µM, compound concentration 10 uM
[3] = 24 h, 1 µM, compound concentration 1 uM
[4] = 24 h, 10 µM, compound concentration 10 uM
[5] = 48 h, 1 µM, compound concentration 1 uM
[6] = 48 h, 10 µM, compound concentration 10 uM

CC(C)S(=O)(=O)c1ccccc1Nc1nc(N[C@@H]2CCCN(CCCCCCCNC(=O)COc3cccc4c3C(=O)N(C3CCC(=O)NC3=O)C4=O)C2)ncc1Cl (stereo partly specified)
Population Apoptotic (%) [1]: 72% and 70%
Population Fragmented Nuclei (%) [1]: 2% and 3%
Population Healthy Nuclei (%) [1]: 80% and 76%
Population Hoechst High Intensity Objects (%) [1]: 8% and 16%
Population Membrane Permeable-Phenotype (%) [1]: 0%
Population Mitochondria Different-Phenotype (%) [1]: 61% and 50%
Population Mitotic Cells (%) [1]: 27% and 29%
Population Normal (%) [1]: 91% and 83%
Population Pyknosed Nuclei (%) [1]: 17% and 19%
Population Tubulin-Different-Phenotype (%) [1]: 75% and 73%
Total Cell Count [1]: 378 and 397
Population Apoptotic (%) [2]: 48% and 67%
Population Fragmented Nuclei (%) [2]: 4% and 5%
Population Healthy Nuclei (%) [2]: 63% and 65%
Population Hoechst High Intensity Objects (%) [2]: 18% and 15%
Population Membrane Permeable-Phenotype (%) [2]: 6%
Population Mitochondria Different-Phenotype (%) [2]: 70%
Population Mitotic Cells (%) [2]: 51% and 32%
Population Normal (%) [2]: 81% and 84%
Population Pyknosed Nuclei (%) [2]: 31% and 29%
Population Tubulin-Different-Phenotype (%) [2]: 48% and 66%
Total Cell Count [2]: 366 and 343
Population Apoptotic (%) [3]: 65% and 76%
Population Fragmented Nuclei (%) [3]: 3% and 5%
Population Healthy Nuclei (%) [3]: 82% and 79%
Population Hoechst High Intensity Objects (%) [3]: 12% and 14%
Population Membrane Permeable-Phenotype (%) [3]: 1%
Population Mitochondria Different-Phenotype (%) [3]: 65% and 63%
Population Mitotic Cells (%) [3]: 34% and 23%
Population Normal (%) [3]: 87% and 85%
Population Pyknosed Nuclei (%) [3]: 14% and 15%
Population Tubulin-Different-Phenotype (%) [3]: 69% and 67%
Total Cell Count [3]: 385 and 384
Population Apoptotic (%) [4]: 79% and 70%
Population Fragmented Nuclei (%) [4]: 6% and 3%
Population Healthy Nuclei (%) [4]: 65% and 61%
Population Hoechst High Intensity Objects (%) [4]: 19%
Population Membrane Permeable-Phenotype (%) [4]: 1% and 2%
Population Mitochondria Different-Phenotype (%) [4]: 81% and 87%
Population Mitotic Cells (%) [4]: 20% and 30%
Population Normal (%) [4]: 80%
Population Pyknosed Nuclei (%) [4]: 28% and 34%
Population Tubulin-Different-Phenotype (%) [4]: 85% and 93%
Total Cell Count [4]: 341 and 356
Population Apoptotic (%) [5]: 78% and 74%
Population Fragmented Nuclei (%) [5]: 3%
Population Healthy Nuclei (%) [5]: 84% and 83%
Population Hoechst High Intensity Objects (%) [5]: 12% and 14%
Population Membrane Permeable-Phenotype (%) [5]: 0% and 1%
Population Mitochondria Different-Phenotype (%) [5]: 66% and 57%
Population Mitotic Cells (%) [5]: 21% and 25%
Population Normal (%) [5]: 87% and 85%
Population Pyknosed Nuclei (%) [5]: 11% and 13%
Population Tubulin-Different-Phenotype (%) [5]: 66% and 57%
Total Cell Count [5]: 316 and 306
Population Apoptotic (%) [6]: 78% and 74%
Population Fragmented Nuclei (%) [6]: 6% and 5%
Population Healthy Nuclei (%) [6]: 70% and 63%
Population Hoechst High Intensity Objects (%) [6]: 18% and 20%
Population Membrane Permeable-Phenotype (%) [6]: 2% and 1%
Population Mitochondria Different-Phenotype (%) [6]: 73% and 79%
Population Mitotic Cells (%) [6]: 21% and 25%
Population Normal (%) [6]: 81% and 79%
Population Pyknosed Nuclei (%) [6]: 23% and 31%
Population Tubulin-Different-Phenotype (%) [6]: 66% and 77%
Total Cell Count [6]: 296 and 313
